Assay [1] has as its system Mus musculus. Nature of the assay: Antitussive activity in ammonia liquor-induced mouse assessed as number of cough times at 5 mg/kg, po daily for 3 consecutive days administered before ammonia liquor induction measured for 3 mins. The class given is functional. The procedure, abridged:
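Mice were dosed in 0.5% sodium carboxymethyl cellulose vehicle (0.2 mL/mouse). On day 3, 2 h after dosing, they were placed in a glass chamber and exposed for 5 s to 28% NH₄OH aerosol, nebulized with compressed air at about 400 mmHg. Coughs were counted over 3 min from spray start. Codeine 10 mg/kg was the positive control and vehicle the negative control. n = 10, mean ± SD.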

Assay [2] has as its system HL-60. In words: Antitumor activity against human HL-60 cells at 0.1 uM by MTT assay. The class given is functional, cell-based. The essentials:
(§1)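 MTT growth-inhibition assay on human A549, BGC-823, SMMC-7721 and HL-60 cancer cells. Each compound was tested at 1×10^-7, 1×10^-6 and 1×10^-5 mol/L. Percent inhibition was calculated relative to untreated cells.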
(Tetrazolium assays rely on reduction of a dye to a coloured formazan, in cell work by metabolically active cells.)

For assay [3], the system named is BGC-823. In words: Antitumor activity against human BGC-823 cells at 1 uM by MTT assay. The format is functional, cell-based. The procedure, abridged:
as §1

Assay [4] relates to A549. Nature of the assay: Antitumor activity against human A549 cells at 0.1 uM by MTT assay. The class given is functional, cell-based. The procedure, abridged: as §1
For assay [5], the system named is HL-60. Nature of the assay: Antitumor activity against human HL-60 cells at 1 uM by MTT assay. The format is functional, cell-based. The procedure, abridged:
as §1

The test system of assay [6] is SMMC-7721. Nature of the assay: Antitumor activity against human SMMC7721 cells at 1 uM by MTT assay. The format is functional, cell-based. The essentials:
as §1

Assay [7] has as its system BGC-823. In words: Antitumor activity against human BGC-823 cells at 0.1 uM by MTT assay. The format is functional, cell-based. The procedure, abridged: as §1
Assay [8] relates to SMMC-7721. In words: Antitumor activity against human SMMC7721 cells at 0.1 uM by MTT assay. The format is functional, cell-based. The essentials:
as §1

For assay [9], the system named is Mus musculus. In words: Antitussive activity in ammonia liquor-induced mouse assessed as number of cough times at 10 mg/kg, po daily for 3 consecutive days administered before ammonia liquor induction measured for 3 mins. The class given is functional. The procedure, abridged: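 Mice were dosed for three days, with vehicle 0.5% sodium carboxymethyl cellulose at 0.2 mL/mouse; codeine 10 mg/kg served as positive control. On day 3, 2 h post-dose, each mouse was placed in a glass chamber and exposed for 5 s to 28% NH4OH aerosol nebulised by compressed air at about 400 mmHg. Coughs were counted over 3 min from spray onset; n = 10, mean ± SD.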

Assay [10] concerns A549. Nature of the assay: Antitumor activity against human A549 cells at 1 uM by MTT assay. The class given is functional, cell-based. The essentials: as §1
In assay [11] the test system is HL-60. In words: Antitumor activity against human HL-60 cells at 10 uM by MTT assay. The class given is functional. The procedure, abridged: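 HL-60 cells were tested by MTT assay at 1×10^-7, 1×10^-6 and 1×10^-5 mol/L of each compound. Percent growth inhibition was calculated relative to untreated cells.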

These results are taken from ChEMBL document CHEMBL1142589, “Steroidal alkaloids from the bulbs of Fritillaria puqiensis” (2005).

The structures appear in SMILES notation. The source made the active and inactive calls. No cut-off for these calls is given here.

As for `CC1=C2C[C@H]3[C@@H](CC(=O)[C@H]4C[C@@H](O)CC[C@@]43C)[C@@H]2CC[C@@H]1[C@@H](C)[C@@H]1[C@H](O)C[C@@H](C)CN1C` (relative stereo) [PUQIENINE B], the Activity with Mus musculus [1] was 12; in the assay on Mus musculus [9], 10. The outcome in the assay with HL-60 [2], in the assay with BGC-823 [3], in the assay on A549 [4], with HL-60 [5], in the assay on SMMC-7721 [6] and with BGC-823 [7] was inactive. Further, the result in the assay on SMMC-7721 [8] and in the assay on A549 [10] was inactive.

As to `C[C@@H]1CC[C@@H]([C@@H](C)[C@@H]2CC[C@H]3[C@@H]4CC(=O)[C@H]5C[C@@H](O)CC[C@]5(C)[C@H]4CC[C@]23C)N(C)C1` [PUQIETINONE], the Activity with Mus musculus [1] was 17; in the assay with Mus musculus [9], 11.

For the compound `CC1=C2C[C@H]3[C@@H](C[C@@H](O)[C@H]4C[C@@H](O)CC[C@@]43C)[C@@H]2CC[C@@H]1[C@@H](C)[C@@H]1[C@H](O)C[C@@H](C)CN1C` (relative stereo) [PUQIENINE A], the Activity was found to be 18 in the assay with Mus musculus [1] and 14 with Mus musculus [9]. The result in the assay on HL-60 [2], in the assay on BGC-823 [3], with A549 [4], in the assay on HL-60 [5], in the assay on SMMC-7721 [6] and in the assay with BGC-823 [7] was inactive. Besides, the result in the assay on SMMC-7721 [8] and with A549 [10] was inactive.

As to `C[C@H]1CC[C@H]([C@@H](C)[C@H]2CC[C@H]3[C@@H]4CC(=O)[C@H]5C[C@@H](O[C@@H]6O[C@H](CO)[C@@H](O)[C@H](O)[C@H]6O)CC[C@]5(C)[C@H]4CC[C@]23C)N(C)C1` [PUQIETINONOSIDE], the Activity with Mus musculus [1] is 17; with Mus musculus [9], 13. For the same compound, the result with HL-60 [2], in the assay with BGC-823 [3], in the assay on A549 [4], in the assay with HL-60 [5], in the assay on SMMC-7721 [6] and in the assay with BGC-823 [7] was inactive. For the same compound, the result in the assay with SMMC-7721 [8] and in the assay with A549 [10] was inactive.

`C[C@H]1CC[C@H]([C@@H](C)[C@H]2CC[C@H]3[C@@H]4CC(=O)[C@H]5C[C@@H](O)CC[C@]5(C)[C@H]4CC[C@]23C)NC1`: the results for the Activity in the assay on Mus musculus [1], with HL-60 [11] and in the assay on Mus musculus [9] were 23, 51% and 18, respectively. The outcome in the assay on HL-60 [2], in the assay with BGC-823 [3], in the assay on A549 [4], in the assay with HL-60 [5], in the assay with SMMC-7721 [6] and in the assay on BGC-823 [7] was inactive. Besides, the result with SMMC-7721 [8] and with A549 [10] was inactive.

With `COc1ccc2c3c1O[C@H]1[C@@H](O)C=C[C@H]4[C@@H](C2)N(C)CC[C@@]341` [CODEINE], in the assay on Mus musculus [9], the Activity was determined as 5.
